# According to ChEMBL document CHEMBL1121581, “4-Piperazinyl-10H-thieno[2,3-b][1,5]benzodiazepines as potential neuroleptics” (J Med Chem, 1980):
# How the values were obtained:
# [1] = system: Rattus norvegicus; experiment: Compound was assessed for its ability to block a conditioned avoidance response; Dose administered perorally is 25 mg/kg; no significant effect (0-25%block); type: functional; details: route oral
# How it was run: (§1)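 Lilly Wistar rats (120–130 g) trained in a shuttle box to cross on a 5-s buzzer, with mild shock if no response within 1 s of buzzer end. Only rats with a high conditioned response were used. Groups of five were dosed orally 1 h 50 min before the session, then habituated 10 min and tested 20 min. Shocks were scored as % of stimuli and graded 0–5.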
# [2] = Lethal dose in mice after perorla administration; type: toxicity, organism-based; details: mouse, in vivo, po
# [3] = system: Mus musculus; experiment: Hypothermia in mice after peroral administration; type: functional
# [4] = system: Rattus norvegicus; experiment: Ability to block a conditioned avoidance response; Dose administered perorally is 50 mg/kg.; type: functional; details: route oral; how it was run: as §1
# [5] = system: Rattus norvegicus; experiment: Compound was assessed for its ability to produce catalepsy in rats; Dose administered perorally is 20 mg/kg; Group score is 8-15; type: functional; details: route oral
# How it was run: (§2)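 Groups of eight Lilly Wistar rats (180–190 g) were dosed orally, then checked at 0.5, 1, 1.5, 2, 3, 4 and 5 h. Front paws were placed on a 1.5-cm rod 7 cm above the table, and hold time was recorded up to 20 min. Each rat was scored 0–5 and its maximum scores were summed per group (maximum 40), then graded 0–4.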
# [6] = system: Rattus norvegicus; experiment: Compound was assessed for its ability to block a conditioned avoidance response; Dose administered perorally is 10 mg/kg; no significant effect (0-25%block); type: functional; details: route oral; how it was run: as §1
# [7] = system: Rattus norvegicus; experiment: Compound was assessed for its ability to block a conditioned avoidance response; Dose administered perorally is 8 mg/kg; 31-50%block; type: functional; details: route oral; how it was run: as §1
# [8] = system: Rattus norvegicus; experiment: Compound was assessed for its ability to produce catalepsy in rats; Dose administered perorally is 8 mg/kg; Group score is 4-7; type: functional; details: route oral; how it was run: as §2
# [9] = system: Rattus norvegicus; experiment: Compound was assessed for its ability to block a conditioned avoidance response; Dose administered perorally is 10 mg/kg; 51-75%block; type: functional; details: route oral; how it was run: as §1
# [10] = system: Rattus norvegicus; experiment: Compound was assessed for its ability to produce catalepsy in rats; Dose administered perorally is 10 mg/kg; Group score is 8-15; type: functional; details: route oral; how it was run: as §2
# [11] = system: Rattus norvegicus; experiment: Compound was assessed for its ability to block a conditioned avoidance response; Dose administered perorally is 50 mg/kg; 26-30%block; type: functional; details: route oral; how it was run: as §1
# [12] = system: Rattus norvegicus; experiment: Compound was assessed for its ability to produce catalepsy in rats; Dose administered perorally is 10 mg/kg; Group score is 4-7; type: functional; details: route oral; how it was run: as §2
# [13] = system: Rattus norvegicus; experiment: Compound was assessed for its ability to block a conditioned avoidance response; Dose administered perorally is 20 mg/kg; 76-99%block; type: functional; details: route oral; how it was run: as §1
# [14] = system: Rattus norvegicus; experiment: Compound was assessed for its ability to produce catalepsy in rats; Dose administered perorally is 25 mg/kg; Group score is 16-30; type: functional; details: route oral; how it was run: as §2
# [15] = system: Rattus norvegicus; experiment: Compound was assessed for its ability to block a conditioned avoidance response; Dose administered intraperitoneally is 50 mg/kg; no significant effect (0-25%block); type: functional; details: route intraperitoneal
# [16] = system: Rattus norvegicus; experiment: Compound was assessed for its ability to produce catalepsy in rats; Dose administered perorally is 25 mg/kg; Group score is 8-15; type: functional; details: route oral; how it was run: as §2
# [17] = system: Rattus norvegicus; experiment: Compound was assessed for its ability to block a conditioned avoidance response; Dose administered perorally is 40 mg/kg; 26-30%block; type: functional; details: route oral; how it was run: as §1
# [18] = system: Rattus norvegicus; experiment: Compound was assessed for its ability to produce catalepsy in rats; Dose administered perorally is 50 mg/kg; Group score is 0-3; type: functional; details: route oral; how it was run: as §2
# [19] = system: Rattus norvegicus; experiment: Compound was assessed for its ability to produce catalepsy in rats; Dose administered perorally is 50 mg/kg; Group score is 4-7; type: functional; details: route oral; how it was run: as §2
# [20] = system: Rattus norvegicus; experiment: Compound was assessed for its ability to block a conditioned avoidance response; Dose administered perorally is 2.5 mg/kg; 31-50%block; type: functional; details: route oral; how it was run: as §1
# [21] = system: Rattus norvegicus; experiment: Compound was assessed for its ability to produce catalepsy in rats; Dose administered perorally is 2.5 mg/kg; Group score is 31-40; type: functional; details: route oral; how it was run: as §2
# [22] = system: Rattus norvegicus; experiment: Compound was assessed for its ability to block a conditioned avoidance response; Dose administered perorally is 10 mg/kg; 26-30%block; type: functional; details: route oral; how it was run: as §1
# [23] = system: Rattus norvegicus; experiment: Compound was assessed for its ability to block a conditioned avoidance response; Dose administered perorally is 10 mg/kg; 31-50%block; type: functional; details: route oral; how it was run: as §1
# [24] = system: Rattus norvegicus; experiment: Compound was assessed for its ability to produce catalepsy in rats; Dose administered perorally is 16 mg/kg; Group score is 4-7; type: functional; details: route oral; how it was run: as §2
# [25] = system: Rattus norvegicus; experiment: Compound was assessed for its ability to produce catalepsy in rats; Dose administered perorally is 50 mg/kg; Group score is 8-15; type: functional; details: route oral; how it was run: as §2
# [26] = system: Rattus norvegicus; experiment: Compound was assessed for its ability to block a conditioned avoidance response; Dose administered perorally is 20 mg/kg; no significant effect (0-25%block); type: functional; details: route oral; how it was run: as §1
# [27] = system: Rattus norvegicus; experiment: Compound was assessed for its ability to block a conditioned avoidance response; Dose administered perorally is 50 mg/kg; 76-99%block; type: functional; details: route oral; how it was run: as §1
Compound,LD50 [2],EDmin [3],Activity [4],also measured
Cc1csc2c1C(N1CCN(C)CC1)=Nc1cc(F)ccc1N2,> 200 mg/kg,25 mg/kg,,Activity [1]: 0
CCc1cc2c(s1)Nc1ccc(S(C)(=O)=O)cc1N=C2N1CCN(C)CC1,> 400 mg/kg,>400 mg/kg,0,
CCCN1CCN(C2=Nc3ccccc3Nc3sc(CC)cc32)CC1,> 200 mg/kg,25 mg/kg,,Activity [5]: 2; Activity [6]: 0
CCc1cc2c(s1)Nc1ccc(F)cc1N=C2N1CCN(C)CC1.O=C(O)/C=C\C(=O)O,200 mg/kg,6.25 mg/kg,,Activity [7]: 2; Activity [8]: 1
Cc1cc2c(s1)Nc1ccc(F)cc1N=C2N1CC[N+](C)([O-])CC1,200 mg/kg,6.25 mg/kg,,Activity [9]: 3; Activity [10]: 2
CCCCCCc1cc2c(s1)Nc1ccc(F)cc1N=C2N1CCN(C)CC1,> 400 mg/kg,100 mg/kg,0,
Cc1cc2c(s1)Nc1ccc(F)cc1N=C2N1CCNCC1,400 mg/kg,100 mg/kg,,Activity [11]: 1
CCc1cc2c(s1)Nc1ccc(F)cc1N=C2N1CCN(CCO)CC1,400 mg/kg,50 mg/kg,,Activity [12]: 1; Activity [13]: 4
CCc1cc2c(s1)Nc1ccc(Cl)cc1N=C2N1CCN(C)CC1,50 mg/kg,6.25 mg/kg,,Activity [7]: 2; Activity [8]: 1
CCc1cc2c(s1)Nc1cc(F)c(F)cc1N=C2N1CCN(C)CC1,300 mg/kg,6.25 mg/kg,,Activity [9]: 3; Activity [14]: 3
CCc1cc2c(s1)Nc1ccccc1N=C2N1CCNCC1,800 mg/kg,100 mg/kg,0,
CCc1cc2c(s1)Nc1ccc(F)cc1N=C2N1CCN(c2cccc(C(F)(F)F)c2)CC1,400 mg/kg,>400 mg/kg,,Activity [15]: 0
CCc1cc2c(s1)Nc1ccc(F)cc1N=C2N1CCN(Cc2ccccc2)CC1,> 400 mg/kg,200 mg/kg,,Activity [16]: 2; Activity [17]: 1
CN1CCN(C2=Nc3ccccc3Nc3sc(C(C)(C)C)cc32)CC1,400 mg/kg,12.5 mg/kg,,Activity [6]: 0
CCc1cc2c(s1)Nc1ccc(F)cc1N=C2N1CCOCC1,> 400 mg/kg,>400 mg/kg,0,
CC(=O)c1cc2c(s1)Nc1ccccc1C(N1CCN(C)CC1)=N2,> 400 mg/kg,200 mg/kg,,Activity [17]: 1
OCCN1CCN(CC/C=C2\c3ccccc3Sc3ccc(C(F)(F)F)cc32)CC1 [E-FLUPENTIXOL],> 400 mg/kg,>400 mg/kg,,Activity [11]: 1; Activity [18]: 0
CCc1cc2c(s1)Nc1cc(F)cc(F)c1N=C2N1CCN(C)CC1,600 mg/kg,25 mg/kg,,Activity [11]: 1; Activity [19]: 1
OCCN1CCN(CC/C=C2/c3ccccc3Sc3ccc(C(F)(F)F)cc32)CC1 [Z-FLUPENTIXOL],300 mg/kg,3 mg/kg,,Activity [20]: 2; Activity [21]: 4
CCCN1CCN(C2=Nc3cc(F)ccc3Nc3sc(CC)cc32)CC1,> 100 mg/kg,6.25 mg/kg,,Activity [6]: 0
CCc1cc2c(s1)Nc1ccc(S(=O)(=O)N(C)C)cc1N=C2N1CCN(C)CC1,> 800 mg/kg,>800 mg/kg,0,
CCc1cc2c(s1)Nc1ccc(Cl)cc1C(N1CCN(C)CC1)=N2,> 100 mg/kg,50 mg/kg,0,
CN1CCN(C2=Nc3cc(F)ccc3Nc3sc(C(C)(C)C)cc32)CC1,> 400 mg/kg,12.5 mg/kg,,Activity [12]: 1; Activity [22]: 1
CN(C)CCCN1c2ccccc2Sc2ccc(Cl)cc21 [CHLORPROMAZINE],400 mg/kg,6.25 mg/kg,,Activity [9]: 3; Activity [12]: 1

Compound,LD50 [2],EDmin [3],Activity [4],also measured
CCc1cc2c(s1)Nc1ccccc1N=C2N1CCN(C)CC1,150 mg/kg,25 mg/kg,,Activity [23]: 2; Activity [24]: 1
CCOC(=O)N1CCN(C2=Nc3cc(F)ccc3Nc3sc(CC)cc32)CC1,> 800 mg/kg,100 mg/kg,0,Activity [18]: 0
CCc1cc2c(s1)Nc1ccc([N+](=O)[O-])cc1N=C2N1CCN(C)CC1,> 400 mg/kg,50 mg/kg,,Activity [1]: 0
CCc1cc2c(s1)Nc1ccc(F)cc1N=C2N1CCN(c2ccccc2)CC1,> 400 mg/kg,>400 mg/kg,,Activity [15]: 0
CCc1cc2c(s1)Nc1ccc(F)cc1N=C2NCCCN1CCOCC1,800 mg/kg,400 mg/kg,,Activity [15]: 0
CCc1cc2c(s1)Nc1ccc(F)cc1N=C2N1CCCCC1,> 200 mg/kg,12.5 mg/kg,0,
CCc1cc2c(s1)Nc1ccc(F)cc1N=C2NCCN1CCOCC1,400 mg/kg,200 mg/kg,,Activity [15]: 0
CN1CCN(C2=Nc3cc(F)ccc3Nc3sc4c(c32)CCCC4)CC1,> 400 mg/kg,100 mg/kg,0,
CCOC(=O)N1CCN(C2=Nc3cc(F)ccc3Nc3sc(C)cc32)CC1,> 400 mg/kg,>400 mg/kg,0,
CCc1cc2c(s1)Nc1ccc(SC)cc1N=C2N1CCN(C)CC1,> 200 mg/kg,100 mg/kg,0,
CCOC(=O)N1CCN(C2=Nc3ccccc3Nc3sc(CC)cc32)CC1,> 400 mg/kg,50 mg/kg,0,
CCc1cc2c(s1)Nc1ccc(F)cc1N=C2NCCO,> 800 mg/kg,200 mg/kg,0,Activity [18]: 0
CC(=O)c1cc2c(s1)Nc1ccc(F)cc1N=C2N1CCN(C)CC1,200 mg/kg,12.5 mg/kg,,Activity [25]: 2; Activity [26]: 0
CCc1cc2c(s1)Nc1ccccc1N=C2N1CCN(CC)CC1,200 mg/kg,50 mg/kg,,Activity [23]: 2; Activity [12]: 1
CCc1cc2c(s1)Nc1ccc(F)cc1N=C2N1CCN(c2cccc(Cl)c2)CC1,> 400 mg/kg,>400 mg/kg,,Activity [15]: 0
CCc1cc2c(s1)Nc1ccccc1N=C2N1CCN(CCO)CC1,> 400 mg/kg,25 mg/kg,,Activity [5]: 2; Activity [13]: 4
CN1CCN(C2=Nc3cc(F)ccc3Nc3sc(-c4ccccc4)cc32)CC1,> 400 mg/kg,50 mg/kg,0,Activity [18]: 0
CCc1cc2c(s1)Nc1ccccc1N=C2N1CCN(Cc2ccccc2)CC1,> 400 mg/kg,200 mg/kg,,Activity [25]: 2; Activity [27]: 4
CCc1cc2c(s1)Nc1ccc(F)cc1N=C2N1CCN(Cc2ccc(Cl)cc2)CC1,> 400 mg/kg,>400 mg/kg,0,Activity [18]: 0
CCc1cc2c(s1)Nc1ccc(Cl)cc1N=C2N1CCNCC1,> 400 mg/kg,50 mg/kg,0,Activity [18]: 0
CCc1cc2c(s1)Nc1ccc(F)cc1N=C2NCCN1CCN(c2ccccc2)CC1,> 800 mg/kg,>400 mg/kg,0,Activity [18]: 0
CCc1cc2c(s1)Nc1ccccc1C(N1CCN(C)CC1)=N2,> 200 mg/kg,100 mg/kg,,Activity [1]: 0
CC(O)c1cc2c(s1)Nc1ccc(F)cc1N=C2N1CCN(C)CC1 (stereo not given),> 400 mg/kg,25 mg/kg,,Activity [27]: 4; Activity [19]: 1
